From PubChem
FAS TE block – FAS thioesterase (human) inhibition | 0.67% of 360,000 active | recombinant FAS-TE, OMFH fluorogenic substrate, fluorescence endpoint | inhibition, % at 15 µM;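 active means compounds whose normalised, plate-corrected inhibition of enzyme fluorescence in the single-dose primary screen is 50% or more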;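 further: 0% = DMSO with enzyme and 100% = substrate without enzyme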
Scp-1 inhibitor – Scp-1 (human) phosphatase inhibition; 0.88% of 340,000 active; Recombinant Scp1, phosphopeptide, malachite green phosphate absorbance; Q9GZU7; AID 493091; inhibition, % at 20 µM;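 active means inhibition above about 50% at 20 µM, limit read from the data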;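 further: plate controls were DMSO wells with enzyme for no effect and wells lacking enzyme for full effect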
Target sequence (Q9GZU7 76-261 limits assumed): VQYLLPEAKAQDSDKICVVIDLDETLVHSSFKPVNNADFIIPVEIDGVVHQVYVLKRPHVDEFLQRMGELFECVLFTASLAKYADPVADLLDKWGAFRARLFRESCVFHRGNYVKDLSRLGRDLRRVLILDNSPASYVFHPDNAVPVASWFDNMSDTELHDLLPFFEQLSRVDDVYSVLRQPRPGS
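Material: truncated SCP-1 phosphatase (76-261aa) / Buffer or medium: 50 mM Tris acetate pH 5.5, 0.005% Tween-20, 10 mM MgCl2 / Compound dosing: one concentration, 20 µM, with 1.0% DMSO / Incubation: 45 min room-temperature reaction, 5 min colour, 30 min stabiliser / Detection: colorimetric free-phosphate detection, absorbance 630 nm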
LMPTP block – LMPTP (human) inhibition; inhibition, % at 20 µM; 0.22% of 360,000 active; AID 651560; P24666; recombinant LMPTP-A, OMFP fluorogenic substrate, fluorescence intensity;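 active means compounds that cut the enzyme signal by at least half of the control window in the single-dose screen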;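 further: plate controls were DMSO wells with enzyme plus substrate for no effect and substrate without enzyme for full effect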
Target sequence (P24666 whole entry, looked up): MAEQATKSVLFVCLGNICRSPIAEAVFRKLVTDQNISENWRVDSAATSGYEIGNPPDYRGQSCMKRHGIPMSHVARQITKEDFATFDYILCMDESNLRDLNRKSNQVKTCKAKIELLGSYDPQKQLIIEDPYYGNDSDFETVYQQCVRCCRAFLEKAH
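material = LMPTP-A | quantity = 0.625 nM enzyme | reagent = OMFP substrate, 400 µM final | buffer or medium = Bis-Tris pH 6.0, DTT, detergent | detection = endpoint fluorescence intensity from OMFP dephosphorylation | dosing = single 20 µM dose | read-out basis = % inhibition relative to no-enzyme and uninhibited control wells | control set = no-enzyme and uninhibited controls | timing = 50 min at room temperature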
STEP inh – inhibitors of human striatal-enriched phosphatase STEP | recombinant STEP, OMFP fluorogenic substrate, fluorescence | 0.25% of 360,000 active | inhibition, % at 20 µM;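 active means inhibition at 20 µM, scaled per plate between control wells, above about 37%, limit read from the data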;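 further: 0% = DMSO with enzyme and substrate and 100% = substrate only without enzyme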
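material = STEP tyrosine phosphatase | reagent = fluorogenic phosphatase substrate OMFP at 25 µM final | doses = single compound dose of 20 µM, 1% DMSO final | schedule = 20 min reaction, room temperature, in the dark | measured by = fluorescence, 480/540 nm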
SUMO1 PPI mod – SUMO1-SIM interaction modulation; 0.33% of 360,000 active; SUMO1 binding to a labelled peptide, TR-FRET, 1 h; AID 602429; inhibition, % at 20 µM; in the data active means inhibition above about 37%
Target sequence (P63165 whole entry, looked up): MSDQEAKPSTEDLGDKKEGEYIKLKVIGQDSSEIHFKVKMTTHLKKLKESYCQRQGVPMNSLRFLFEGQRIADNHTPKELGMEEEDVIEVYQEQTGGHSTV
FAS-TE inh conf – confirmation of human fatty acid synthase thioesterase inhibitors; recombinant FAS-TE, OMFH fluorogenic substrate, fluorescence; 45% of 2,300 active; shares compounds with FAS TE block; AID 624325; inhibition, % at 15 µM;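 active means compounds inhibiting the enzyme by at least 50% at 15 µM in any one of the replicates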;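 further: 0% = enzyme with DMSO only and 100% = wells lacking enzyme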
An asterisk follows results filed as active. This is a sample that favours compounds with a hit; in the whole collection about 1.9% have one here.

O=S(=O)(Nc1cc(S(=O)(=O)N2CCOCC2)ccc1NCC1CCCO1)c1ccc(F)cc1 (configuration not stated) was read as FAS TE block -5.6, Scp-1 inhibitor -1.7, LMPTP block -1.2, STEP inh -1.6 and SUMO1 PPI mod 11.1.
Cc1sc(NC(=O)CSc2nnc(COc3ccccc3)n2C)c(C#N)c1C was read as FAS TE block -12.6, Scp-1 inhibitor -7.8, LMPTP block -1.3, STEP inh -1.0 and SUMO1 PPI mod -0.8.
`CCN(C(=O)COC(=O)/C=C/c1ccc(F)cc1)C1CCCCC1` gave FAS TE block 1.5, Scp-1 inhibitor -1.0, LMPTP block 2.1, STEP inh -0.8 and SUMO1 PPI mod -7.5.
N#C/C(=C\c1c(N2CCC(C(N)=O)CC2)nc2ccccn2c1=O)S(=O)(=O)c1ccc(Cl)cc1 was read as FAS TE block 54.6*, Scp-1 inhibitor -6.2, LMPTP block 0.5, STEP inh 1.7, SUMO1 PPI mod -14.5 and FAS-TE inh conf 29.8*.
Cc1ccc(S(=O)(=O)Oc2ccc(/C=C3/N=C(c4ccccc4)OC3=O)cc2)cc1 was read as FAS TE block 53.6*, Scp-1 inhibitor -21.7, LMPTP block -0.6, STEP inh -0.5, SUMO1 PPI mod 4.9 and FAS-TE inh conf 15.3.
Screening COc1ccc2c(c1)[C@@H]1[C@H](CO2)[C@H](c2ccccc2)[C@]2(C)C(=O)Nc3ccc(C)cc3C(=O)N12 returned FAS TE block 83.0*, Scp-1 inhibitor -17.6, LMPTP block 2.1, STEP inh 1.3, SUMO1 PPI mod 3.1 and FAS-TE inh conf -3.2.
For O=C(NCc1ccccc1)/C(=C\c1cccc([N+](=O)[O-])c1)NC(=O)c1ccco1 the results were FAS TE block 68.0*, LMPTP block 0.0, STEP inh 0.7, SUMO1 PPI mod -24.9 and FAS-TE inh conf 76.2*.
For CCc1ccc(S(=O)(=O)N2CCN(C(=O)c3cccnc3)CC2)cc1 the results were FAS TE block 0.7, Scp-1 inhibitor -2.2, LMPTP block -0.6, STEP inh 0.6 and SUMO1 PPI mod -0.1.
Screening COC(=O)c1sccc1NC(=S)N1C(C)CCCC1C (configuration not stated) returned FAS TE block 9.1, Scp-1 inhibitor 0.2, LMPTP block 3.7, STEP inh 10.7 and SUMO1 PPI mod -2.4.
For O=[N+]([O-])c1cc(-c2csc(NCCc3nc4cc(C(F)(F)F)ccc4n3CCCO)n2)ccc1Cl the results were FAS TE block 80.6*, Scp-1 inhibitor -2.3, LMPTP block 5.6, STEP inh -0.8, SUMO1 PPI mod -15.6 and FAS-TE inh conf 69.9*.
`CC(C)NC(=O)N(C)C[C@H]1Oc2ccc(NS(=O)(=O)c3cccs3)cc2C(=O)N([C@H](C)CO)C[C@@H]1C` gave FAS TE block -4.9, Scp-1 inhibitor 6.2, LMPTP block 0.9, STEP inh -0.7 and SUMO1 PPI mod 3.3.
O=C(Nc1ccccc1N1CCOCC1)C1CCN(S(=O)(=O)c2ccccc2F)CC1 was read as FAS TE block -1.7, Scp-1 inhibitor -11.1, LMPTP block -2.8, STEP inh -2.3 and SUMO1 PPI mod -2.1.
`CCOC(=O)N1CCN(C(=O)C[C@@H]2C[C@@]3(C(=O)OC)CC(C)(C)CC=C3N(Cc3ccccc3)C2=O)CC1` gave LMPTP block -0.8 and SUMO1 PPI mod -0.9.
For Cc1sc(N2CCN(S(=O)(=O)c3ccc4c(c3)NC(=O)CO4)CC2)nc1-c1ccccc1 the results were FAS TE block 70.5*, Scp-1 inhibitor 0.6, LMPTP block 2.4, STEP inh 1.3, SUMO1 PPI mod -2.0 and FAS-TE inh conf 68.2*.
`O[C@H]1CN(CC2CCCCC2)[C@@H](c2ccc(Cl)cc2)C[C@@H]1n1cc(C2CC2)nn1` gave FAS TE block 24.8, LMPTP block 3.0, STEP inh 0.2 and SUMO1 PPI mod 5.6.
COCOCCn1cc(CN2CCS(=O)(=O)N(Cc3ccc(-c4ccc(Cl)c(Cl)c4)cc3)C(C)C2=O)nn1 (configuration not stated) was read as FAS TE block 30.1, LMPTP block 2.6, STEP inh -1.7 and SUMO1 PPI mod 6.0.
